Experimental data as given in ChEMBL document CHEMBL2086252, “Syntheses and evaluation of anticonvulsant activity of novel branched alkyl carbamates” (J Med Chem, 2012).
The source made the active and inactive calls. The calls are words filed in the database; no cut-off is given here.

Columns and labels:
[1] = system: Mus musculus; assay: Anticonvulsant activity in albino CF1 mouse assessed as protection against subcutaneous metrazol-induced seizures at 30 mg/kg, ip after 0.5 hrs; type: functional, organism-based; parameters: dose 30 mg/kg
Summary of the method: (§1)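 Mice dosed ip at 30, 100 or 300 mg/kg, then tested 0.5 h and 4 h after administration in the MES or scMet test. Protection was recorded as animals protected over animals tested. Neurotoxicity was recorded as motor impairment or sedation, as animals affected over animals tested.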

[2] = system: Mus musculus; assay: Anticonvulsant activity in albino CF1 mouse assessed as protection against subcutaneous metrazol-induced seizures at 100 mg/kg, ip after 0.5 hrs; type: functional, organism-based; parameters: dose 100 mg/kg; summary of the method: as §1
[3] = system: Mus musculus; assay: Anticonvulsant activity in albino CF1 mouse assessed as protection against subcutaneous metrazol-induced seizures at 300 mg/kg, ip after 0.5 hrs; type: functional, organism-based; parameters: dose 300 mg/kg; summary of the method: as §1
[4] = system: Mus musculus; assay: Anticonvulsant activity in albino CF1 mouse assessed as protection against subcutaneous metrazol-induced seizures at 30 mg/kg, ip after 4 hrs; type: functional, organism-based; parameters: dose 30 mg/kg; summary of the method: as §1
[5] = system: Mus musculus; assay: Anticonvulsant activity in albino CF1 mouse assessed as protection against subcutaneous metrazol-induced seizures at 100 mg/kg, ip after 4 hrs; type: functional, organism-based; parameters: dose 100 mg/kg; summary of the method: as §1
[6] = system: Mus musculus; assay: Anticonvulsant activity in albino CF1 mouse assessed as protection against subcutaneous metrazol-induced seizures at 300 mg/kg, ip after 4 hrs; type: functional, organism-based; parameters: dose 300 mg/kg; summary of the method: as §1
[7] = system: Mus musculus; assay: Anticonvulsant activity in albino CF1 mouse assessed as protection against maximal electroshock-induced seizures at 30 mg/kg, ip after 0.5 hrs; type: functional, organism-based; parameters: dose 30 mg/kg; summary of the method: as §1
[8] = system: Mus musculus; assay: Anticonvulsant activity in albino CF1 mouse assessed as protection against maximal electroshock-induced seizures at 300 mg/kg, ip after 0.5 hrs; type: functional, organism-based; parameters: dose 300 mg/kg; summary of the method: as §1
[9] = system: Mus musculus; assay: Anticonvulsant activity in albino CF1 mouse assessed as protection against maximal electroshock-induced seizures at 30 mg/kg, ip after 4 hrs; type: functional, organism-based; parameters: dose 30 mg/kg; summary of the method: as §1
[10] = system: Mus musculus; assay: Anticonvulsant activity in albino CF1 mouse assessed as protection against maximal electroshock-induced seizures at 100 mg/kg, ip after 4 hrs; type: functional, organism-based; parameters: dose 100 mg/kg; summary of the method: as §1
[11] = system: Mus musculus; assay: Anticonvulsant activity in albino CF1 mouse assessed as protection against maximal electroshock-induced seizures at 300 mg/kg, ip after 4 hrs; type: functional, organism-based; parameters: dose 300 mg/kg; summary of the method: as §1
[12] = system: Mus musculus; assay: Neurotoxicity in albino CF1 mouse assessed as minimal motor impairment at 30 mg/kg, ip after 0.5 hrs by rotarod test; type: toxicity, organism-based; parameters: dose 30 mg/kg, route intraperitoneal; settings: in vivo; summary of the method: as §1
[13] = system: Mus musculus; assay: Neurotoxicity in albino CF1 mouse assessed as minimal motor impairment at 100 mg/kg, ip after 0.5 hrs by rotarod test; type: toxicity, organism-based; parameters: dose 100 mg/kg, route intraperitoneal; settings: in vivo; summary of the method: as §1
[14] = system: Mus musculus; assay: Neurotoxicity in albino CF1 mouse assessed as minimal motor impairment at 300 mg/kg, ip after 0.5 hrs by rotarod test; type: toxicity, organism-based; parameters: dose 300 mg/kg, route intraperitoneal; settings: in vivo; summary of the method: as §1
[15] = system: Mus musculus; assay: Neurotoxicity in albino CF1 mouse assessed as minimal motor impairment at 30 mg/kg, ip after 4 hrs by rotarod test; type: toxicity, organism-based; parameters: dose 30 mg/kg, route intraperitoneal; settings: in vivo; summary of the method: as §1
[16] = system: Mus musculus; assay: Neurotoxicity in albino CF1 mouse assessed as minimal motor impairment at 100 mg/kg, ip after 4 hrs by rotarod test; type: toxicity, organism-based; parameters: dose 100 mg/kg, route intraperitoneal; settings: in vivo; summary of the method: as §1
[17] = system: Mus musculus; assay: Neurotoxicity in albino CF1 mouse assessed as minimal motor impairment at 300 mg/kg, ip after 4 hrs by rotarod test; type: toxicity, organism-based; parameters: dose 300 mg/kg, route intraperitoneal; settings: in vivo; summary of the method: as §1
[18] = system: Rattus norvegicus; assay: Anticonvulsant activity in Sprague-Dawley albino rat assessed as protection against pilocarpine-induced status epilepticus at 200 mg/kg, ip; type: functional, organism-based; parameters: dose 200 mg/kg
Summary of the method: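 Pilocarpine status epilepticus model in rats. Number and severity of convulsive seizures were observed behaviourally.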

[19] = system: Rattus norvegicus; assay: Neurotoxicity in pilocarpine-induced status epilepticus Sprague-Dawley albino rat model assessed as minimal motor impairment at 100 mg/kg, ip after 0.25 hr by rotarod test; type: toxicity, organism-based; parameters: dose 100 mg/kg, route intraperitoneal; settings: in vivo
[20] = system: Rattus norvegicus; assay: Neurotoxicity in pilocarpine-induced status epilepticus Sprague-Dawley albino rat model assessed as minimal motor impairment at 300 mg/kg, ip after 0.25 hr by rotarod test; type: toxicity, organism-based; parameters: dose 300 mg/kg, route intraperitoneal; settings: in vivo
Summary of the method: (§2)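 Rat pilocarpine status epilepticus model: test carbamate given at 0 or 30 min after the first observed Racine stage 3 motor seizure, which marks SE onset. Neurotoxicity was scored within the same model.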

[21] = system: Rattus norvegicus; assay: Neurotoxicity in pilocarpine-induced status epilepticus Sprague-Dawley albino rat model assessed as minimal motor impairment at 100 mg/kg, ip after 0.5 hrs by rotarod test; type: toxicity, organism-based; parameters: dose 100 mg/kg, route intraperitoneal; settings: in vivo
[22] = system: Rattus norvegicus; assay: Neurotoxicity in pilocarpine-induced status epilepticus Sprague-Dawley albino rat model assessed as minimal motor impairment at 300 mg/kg, ip after 0.5 hrs by rotarod test; type: toxicity, organism-based; parameters: dose 300 mg/kg, route intraperitoneal; settings: in vivo; summary of the method: as §2
[23] = system: Rattus norvegicus; assay: Neurotoxicity in pilocarpine-induced status epilepticus Sprague-Dawley albino rat model assessed as minimal motor impairment at 100 mg/kg, ip after 1 hr by rotarod test; type: toxicity, organism-based; parameters: dose 100 mg/kg, route intraperitoneal; settings: in vivo
[24] = system: Rattus norvegicus; assay: Neurotoxicity in pilocarpine-induced status epilepticus Sprague-Dawley albino rat model assessed as minimal motor impairment at 100 mg/kg, ip after 2 hrs by rotarod test; type: toxicity, organism-based; parameters: dose 100 mg/kg, route intraperitoneal; settings: in vivo
[25] = system: Rattus norvegicus; assay: Neurotoxicity in pilocarpine-induced status epilepticus Sprague-Dawley albino rat model assessed as minimal motor impairment at 300 mg/kg, ip after 2 hrs by rotarod test; type: toxicity, organism-based; parameters: dose 300 mg/kg, route intraperitoneal; settings: in vivo; summary of the method: as §2
[26] = system: Rattus norvegicus; assay: Neurotoxicity in pilocarpine-induced status epilepticus Sprague-Dawley albino rat model assessed as minimal motor impairment at 100 mg/kg, ip after 4 hrs by rotarod test; type: toxicity, organism-based; parameters: dose 100 mg/kg, route intraperitoneal; settings: in vivo
[27] = system: Rattus norvegicus; assay: Neurotoxicity in pilocarpine-induced status epilepticus Sprague-Dawley albino rat model assessed as minimal motor impairment at 300 mg/kg, ip after 4 hrs by rotarod test; type: toxicity, organism-based; parameters: dose 300 mg/kg, route intraperitoneal; settings: in vivo; summary of the method: as §2

`CC(C)C(C)COC(N)=O` (racemic) was tested, and the Activity [1] was “inactive”, the Activity [2] was “inactive” and the Activity [3] was “Active”. For the same compound, the Activity [4] was “inactive”, the Activity [5] was “inactive” and the Activity [6] was “inactive”. The Activity [7] was “inactive”, the Activity [8] was “Active” and the Activity [9] was “inactive”. For the same compound, the Activity [10] was “inactive”, the Activity [11] was “inactive” and the Activity [12] was “Non-toxic”. The Activity [13] was “Non-toxic”, the Activity [14] was “Toxic” and the Activity [15] was “Non-toxic”. For the same compound, the Activity [16] was “Non-toxic”, the Activity [17] was “Non-toxic” and the Activity [18] was “Active”. For the same compound, the Activity [19] was “Non-toxic”, the Activity [20] was “Toxic” and the Activity [21] was “Non-toxic”. For the same compound, the Activity [22] was “Toxic”, the Activity [23] was “Non-toxic” and the Activity [24] was “Non-toxic”. For the same compound, the Activity [25] was “Non-toxic”, the Activity [26] was “Non-toxic” and the Activity [27] was “Non-toxic”.
